Assay [1] concerns the target T1, Estrogen receptor (Homo sapiens) (UniProt P03372).
T1 sequence (whole entry): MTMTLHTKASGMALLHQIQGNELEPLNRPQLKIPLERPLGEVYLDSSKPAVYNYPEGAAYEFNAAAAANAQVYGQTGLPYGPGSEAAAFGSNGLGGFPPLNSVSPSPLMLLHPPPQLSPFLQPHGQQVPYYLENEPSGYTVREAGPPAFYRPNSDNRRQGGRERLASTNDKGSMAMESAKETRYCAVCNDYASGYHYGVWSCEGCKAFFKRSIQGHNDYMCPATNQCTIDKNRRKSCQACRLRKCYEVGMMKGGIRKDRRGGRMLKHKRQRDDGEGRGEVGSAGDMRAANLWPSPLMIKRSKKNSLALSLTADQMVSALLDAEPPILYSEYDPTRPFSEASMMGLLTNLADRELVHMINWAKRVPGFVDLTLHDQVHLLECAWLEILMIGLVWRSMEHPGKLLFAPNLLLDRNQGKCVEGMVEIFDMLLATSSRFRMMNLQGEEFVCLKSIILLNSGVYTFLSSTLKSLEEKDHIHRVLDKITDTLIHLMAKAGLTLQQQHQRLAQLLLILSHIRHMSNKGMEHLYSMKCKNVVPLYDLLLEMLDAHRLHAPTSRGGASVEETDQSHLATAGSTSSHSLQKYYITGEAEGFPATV
As to the kind of experiment: Displacement of [6,7-3H]17 beta-estradiol from human recombinant ER alpha assessed as relative binding affinity incubated for 18 hrs at 4 degC by radiometric binding assay relative to estradiol. A digest of the protocol: (§1)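 Human recombinant ERα or ERβ, 0.5 µg/tube, in buffer of 20 mM Tris–HCl pH 8.0, 0.3 M NaCl, 1 mM EDTA, 10 mM 2-mercaptoethanol, 0.2 mM PMSF. Incubated with 4 nM [6,7-³H]17β-estradiol ± unlabeled competitor, 4 °C, 18 h, in duplicate. Collected on nitrocellulose filter, washed, read by liquid scintillation. RBA taken with estradiol as 100; […] is the ERβ/ERα RBA ratio.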

Assay [2] concerns the target Estrogen receptor beta (Homo sapiens) (UniProt Q92731). As to the kind of experiment: Displacement of [6,7-3H]17 beta-estradiol from human recombinant ER beta assessed as relative binding affinity incubated for 18 hrs at 4 degC by radiometric binding assay relative to estradiol. Summed up:
as §1

For a further assay, the species on record is Homo sapiens. Briefly: Ratio of RBA for human recombinant ER beta to RBA for human recombinant ER alpha. Summed up: as §1
The test system of assay [3] is MCF7. As to the kind of experiment: Estrogenic activity in human MCF7 cells assessed as increase in cell proliferation incubated for 4 days by WST-8 assay. The format is functional, cell-based. The note with it: MCF7, 96 h. Summed up: (§2)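 MCF-7 cells kept in D-MEM with 10% FBS at 37 °C, 5% CO2. Before assay, switched to phenol red-free low-glucose D-MEM with 5% sFBS and seeded at 2000 cells/well. Serial dilutions, 1×10^-13 to 1×10^-6 M, given alone, DMSO as control. 4 days in triplicate, medium replaced after 2 days. WST-8 added, absorbance at 450 nm after 2–4 h. EC50 from sigmoidal curves; Emax relative to E2 as 100.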

The test system of assay [4] is MCF7. Briefly: Anti-estrogenic activity in human MCF7 cells assessed as reduction in estradiol-induced increase in cell proliferation incubated for 4 days by WST-8 assay. The note with it: MCF7, 96 h. The format is functional, cell-based. Summed up: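 MCF-7 cells in phenol red-free low-glucose D-MEM with 5% sFBS, 2000 cells/well. Serial dilutions, 1×10^-13 to 1×10^-6 M, given with 0.1 nM estradiol, DMSO as control. 4 days in triplicate, medium with compound and estradiol renewed at day 2. Growth read by WST-8, absorbance at 450 nm after 2–4 h. IC50 from sigmoidal dose–response curves.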
In general terms: Tetrazolium dyes change colour on reduction, which living cells bring about.

Assay [5] relates to MCF7. As to the kind of experiment: Estrogenic activity in human MCF7 cells assessed as increase in cell proliferation incubated for 4 days by WST-8 assay relative to estradiol. The format is functional. The conditions noted are these: MCF7, 96 h. Summed up:
as §2

Molecules are shown by their SMILES.

Sequence of Estrogen receptor beta (Homo sapiens) (Q92731 whole entry): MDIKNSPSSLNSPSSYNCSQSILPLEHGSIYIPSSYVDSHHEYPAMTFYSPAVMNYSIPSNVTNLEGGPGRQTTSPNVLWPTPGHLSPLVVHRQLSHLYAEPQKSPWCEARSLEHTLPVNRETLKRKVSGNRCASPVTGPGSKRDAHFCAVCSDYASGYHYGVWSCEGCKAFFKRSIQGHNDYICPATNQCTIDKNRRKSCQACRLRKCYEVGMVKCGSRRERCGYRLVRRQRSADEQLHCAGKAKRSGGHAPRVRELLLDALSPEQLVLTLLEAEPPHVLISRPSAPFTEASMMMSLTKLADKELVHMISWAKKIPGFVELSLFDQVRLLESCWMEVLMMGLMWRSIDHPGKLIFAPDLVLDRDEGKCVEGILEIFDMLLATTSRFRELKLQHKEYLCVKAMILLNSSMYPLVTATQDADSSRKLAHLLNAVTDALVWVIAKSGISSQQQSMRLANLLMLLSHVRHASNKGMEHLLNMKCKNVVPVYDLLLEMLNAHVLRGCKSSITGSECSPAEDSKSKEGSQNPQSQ

Turning to `CC1(C)CCCC(C(c2ccc(O)cc2)c2ccc(O)cc2)C1` (stereo unspecified), the RBA in assay [1] stood at 98.8%; in assay [2] it was 30.7%. Besides, the Ratio in the assay listed under Homo sapiens came to 0.3. In addition, the EC50 (usually the midpoint of the concentration-response curve) in the assay with MCF7 [3] came to 2.4 nM. In the assay on MCF7 [4], the IC50 (commonly the midpoint of a concentration-inhibition curve) is 64.9 nM. Besides, the Emax with MCF7 [5] turned out to be 74%.

With `Oc1ccc(C(c2ccc(O)cc2)C2CCCCC2)cc1`, the RBA in assay [1] stood at 6.71%; in assay [2], 15.5%. The Ratio in the assay listed under Homo sapiens was found to be 2.3. Besides, the EC50 in the assay on MCF7 [3] was found to be 54.1 nM. In addition, in the assay on MCF7 [4], the half-maximal inhibitory concentration (IC50) was more than 1000 nM. Also, the Emax with MCF7 [5] worked out at 79%.

In the case of `Oc1ccc(C(c2ccc(O)cc2)C2CCC(F)(F)CC2)cc1`, the figures for the RBA in assay [1] and in assay [2] were 2.71% and 3.93%, respectively. In addition, the Ratio in the assay listed under Homo sapiens came out at 1.3. For the same compound, in the assay on MCF7 [3], the EC50 came out at 22.5 nM. In addition, the half-inhibitory concentration (IC50) in the assay on MCF7 [4] was more than 1000 nM. Also, the Emax with MCF7 [5] came out at 80%.

Regarding `Oc1ccc(C(c2ccc(O)cc2)C2CCCC3(CCCCC3)C2)cc1` (stereo unspecified), the RBA was 21.9% in assay [1] and 29.3% in assay [2]. The Ratio in the assay filed under Homo sapiens stood at 1.3. Besides, in the assay with MCF7 [3], the EC50 was 0.8 nM. Further, in the assay on MCF7 [4], the IC50 is more than 1000 nM. In addition, the Emax in the assay with MCF7 [5] is 74%.

As to `Oc1ccc(C(c2ccc(O)cc2)C2CCCC(F)(F)C2)cc1` (stereo unspecified), the RBA in assay [1] was found to be 5.78%; in assay [2] it was 4.29%. The Ratio in the assay listed under Homo sapiens was found to be 0.7. Besides, the EC50 with MCF7 [3] was determined as 16.6 nM. Besides, the IC50 with MCF7 [4] turned out to be 19.6 nM. Also, in the assay on MCF7 [5], the Emax was 58%.

As to `Oc1ccc(C(c2ccc(O)cc2)C2CCC(Br)(Br)CC2)cc1`, the RBA in assay [1] came to 0.957%; in assay [2], 0.18%. In addition, the Ratio in the assay filed under Homo sapiens amounted to 0.2. Moreover, the EC50 in the assay with MCF7 [3] worked out at 211 nM. Besides, the IC50 with MCF7 [4] was more than 1000 nM. For the same compound, the Emax in the assay on MCF7 [5] was determined as 64%.

As for `Oc1ccc(C(c2ccc(O)cc2)C2CCCC(Cl)(Cl)C2)cc1` (stereo unspecified), the RBA in assay [1] is 15.3%; in assay [2], 15.7%. Besides, in the assay listed under Homo sapiens, the Ratio turned out to be 1. In addition, the EC50 with MCF7 [3] stood at 4.6 nM. The half-maximal inhibitory concentration (IC50) in the assay on MCF7 [4] was more than 1000 nM. For the same compound, in the assay with MCF7 [5], the Emax is 70%.

Consider `CC1(C)CCC(C(c2ccc(O)cc2)c2ccc(O)cc2)CC1`, for which the RBA in assay [1] was determined as 3.64%; in assay [2], 3.02%. Further, the Ratio in the assay listed under Homo sapiens worked out at 1.2. Also, the EC50 in the assay on MCF7 [3] is 68.4 nM. In the assay on MCF7 [4], the IC50 is more than 1000 nM. In the assay on MCF7 [5], the Emax turned out to be 72%.

Turning to `Oc1ccc(C(c2ccc(O)cc2)C2CCCC3(C2)SCCCS3)cc1` (stereo unspecified), the figures for the RBA in assay [1] and in assay [2] were 50.6% and 8.43%, respectively. In the assay listed under Homo sapiens, the Ratio worked out at 0.2. In addition, in the assay with MCF7 [3], the EC50 worked out at 0.39 nM. Besides, in the assay on MCF7 [4], the IC50 was more than 1000 nM. In the assay on MCF7 [5], the Emax amounted to 80%.

Take `Oc1ccc(C(c2ccc(O)cc2)C2CCCC2)cc1`: the RBA amounted to 4.61% in assay [1] and 13.7% in assay [2]. The Ratio in the assay filed under Homo sapiens is 3. In addition, in the assay with MCF7 [3], the EC50 amounted to 48.8 nM. For the same compound, the IC50 with MCF7 [4] was more than 1000 nM. Further, in the assay on MCF7 [5], the Emax was determined as 69%.

In the case of `CC1(C)CC(C(c2ccc(O)cc2)c2ccc(O)cc2)CC(C)(C)C1`, the RBA in assay [1] is 28.4%; in assay [2] it was 35.2%. In addition, the Ratio in the assay filed under Homo sapiens stood at 1.2. The IC50 in the assay with MCF7 [4] was 63.1 nM. Besides, the Emax in the assay with MCF7 [5] stood at 32%.

For the compound `Oc1ccc(C(c2ccc(O)cc2)C2CCC3(CC2)OCCO3)cc1`, the RBA in assay [1] turned out to be 0.465%; in assay [2], 0.219%. For the same compound, in the assay listed under Homo sapiens, the Ratio was found to be 0.5. In addition, in the assay with MCF7 [4], the IC50 is more than 1000 nM. Also, the Emax with MCF7 [5] is 22%.

For `Oc1ccc(C(c2ccc(O)cc2)C2CCC(Cl)(Cl)CC2)cc1`, the RBA was 0.662% in assay [1] and 0.158% in assay [2]. In addition, the Ratio in the assay listed under Homo sapiens stood at 0.2. In addition, the EC50 with MCF7 [3] was found to be 304 nM. Moreover, the IC50 in the assay on MCF7 [4] was more than 1000 nM. In the assay on MCF7 [5], the Emax turned out to be 78%.

These data come from ChEMBL document CHEMBL3627694, “Estrogenic activity of bis(4-hydroxyphenyl)methanes with cyclic hydrophobic structure” (Bioorg Med Chem, 2015).
